How the values were obtained:
[1] = Cytotoxicity against human HepG2.2.15 cells assessed as cell death after 9 days by MTT assay; type: cell-based, HepG2 2.2.15
Outline: (§1)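 HepG2.2.15 cells (MEM, 10% FBS, 380 µg/ml G418, 37 °C, 5% CO2) seeded at 1×10^5 cells/ml, cultured 24 h, then exposed to various drug concentrations; drug-containing medium renewed every 3 d. OD read at 450 nm after 9 days; percent cell death calculated; CC50 = concentration killing 50% of cells. Means of at least two experiments.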

Hepatitis B virus [2] = test: Antiviral activity against Hepatitis B virus infected in human HepG2.2.15 cells assessed as inhibition of HBsAg secretion by ELISA; type: functional, organism-based; details: HepG2 2.2.15
Outline: (§2)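 HepG2.2.15 cells (MEM, 10% FBS, 380 µg/ml G418) seeded at 1×10^5 cells/ml, held 24 h at 37 °C, then treated with various drug concentrations; medium with drug renewed every 3 d for up to 9 d. Culture medium sampled on days 3, 6 and 9, stored at -20 °C, and assayed for secreted antigen. Lamivudine as positive control; IC50 = 50% inhibition of secretion; means of at least two experiments.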

[3] = Selectivity index, ratio of CC50 for human HepG2.2.15 cells to IC50 for Hepatitis B virus infected in human HepG2.2.15 cells assessed as inhibition of HBsAg secretion; type: functional
Outline: (§3)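 Selectivity index computed as CC50/IC50, with CC50 from cell death of HepG2.2.15 cells after 9 days of treatment (OD 450 nm) and IC50 from 50% inhibition of HBeAg or HBsAg secretion in the same cells; medium with drug renewed every 3 d.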

Hepatitis B virus [4] = test: Antiviral activity against Hepatitis B virus infected in human HepG2.2.15 cells assessed as inhibition of HBeAg secretion by ELISA; type: functional, organism-based; details: HepG2 2.2.15; outline: as §2
[5] = Selectivity index, ratio of CC50 for human HepG2.2.15 cells to IC50 for Hepatitis B virus infected in human HepG2.2.15 cells assessed as inhibition of HBeAg secretion; type: functional; outline: as §3
Hepatitis B virus [6] = test: Antiviral activity against Hepatitis B virus infected in human HepG2.2.15 cells assessed as inhibition of HBsAg secretion at 300 uM after 3 days by ELISA; type: functional; details: HepG2 2.2.15, 72 h; outline: as §2
Hepatitis B virus [7] = test: Antiviral activity against Hepatitis B virus infected in human HepG2.2.15 cells assessed as inhibition of HBsAg secretion at 150 uM after 3 days by ELISA; type: functional; details: HepG2 2.2.15, 72 h; outline: as §2
Hepatitis B virus [8] = test: Antiviral activity against Hepatitis B virus infected in human HepG2.2.15 cells assessed as inhibition of HBsAg secretion at 75 uM after 3 days by ELISA; type: functional; details: HepG2 2.2.15, 72 h; outline: as §2
Hepatitis B virus [9] = test: Antiviral activity against Hepatitis B virus infected in human HepG2.2.15 cells assessed as inhibition of HBsAg secretion at 300 uM after 6 days by ELISA; type: functional; details: HepG2 2.2.15, 144 h; outline: as §2
Hepatitis B virus [10] = test: Antiviral activity against Hepatitis B virus infected in human HepG2.2.15 cells assessed as inhibition of HBsAg secretion at 150 uM after 6 days by ELISA; type: functional; details: HepG2 2.2.15, 144 h; outline: as §2
Hepatitis B virus [11] = test: Antiviral activity against Hepatitis B virus infected in human HepG2.2.15 cells assessed as inhibition of HBsAg secretion at 75 uM after 6 days by ELISA; type: functional; details: HepG2 2.2.15, 144 h; outline: as §2
Hepatitis B virus [12] = test: Antiviral activity against Hepatitis B virus infected in human HepG2.2.15 cells assessed as inhibition of HBsAg secretion at 37.5 uM after 6 days by ELISA; type: functional; details: HepG2 2.2.15, 144 h; outline: as §2
Hepatitis B virus [13] = test: Antiviral activity against Hepatitis B virus infected in human HepG2.2.15 cells assessed as inhibition of HBsAg secretion at 300 uM after 9 days by ELISA; type: functional; details: HepG2 2.2.15, 216 h; outline: as §2
Hepatitis B virus [14] = test: Antiviral activity against Hepatitis B virus infected in human HepG2.2.15 cells assessed as inhibition of HBsAg secretion at 150 uM after 9 days by ELISA; type: functional; details: HepG2 2.2.15, 216 h; outline: as §2
Hepatitis B virus [15] = test: Antiviral activity against Hepatitis B virus infected in human HepG2.2.15 cells assessed as inhibition of HBsAg secretion at 75 uM after 9 days by ELISA; type: functional; details: HepG2 2.2.15, 216 h; outline: as §2
Hepatitis B virus [16] = test: Antiviral activity against Hepatitis B virus infected in human HepG2.2.15 cells assessed as inhibition of HBsAg secretion at 37.5 uM after 9 days by ELISA; type: functional; details: HepG2 2.2.15, 216 h; outline: as §2
Hepatitis B virus [17] = test: Antiviral activity against Hepatitis B virus infected in human HepG2.2.15 cells assessed as cell survival at 300 uM after 9 days (reference value: 100%); type: functional; details: HepG2 2.2.15, 216 h; outline: as §1
Hepatitis B virus [18] = test: Antiviral activity against Hepatitis B virus infected in human HepG2.2.15 cells assessed as cell survival at 150 uM after 9 days (reference value: 100%); type: functional; details: HepG2 2.2.15, 216 h; outline: as §1
Hepatitis B virus [19] = test: Antiviral activity against Hepatitis B virus infected in human HepG2.2.15 cells assessed as cell survival at 75 uM after 9 days (reference value: 100%); type: functional; details: HepG2 2.2.15, 216 h; outline: as §1
Hepatitis B virus [20] = test: Antiviral activity against Hepatitis B virus infected in human HepG2.2.15 cells assessed as cell survival at 37.5 uM after 9 days (reference value: 100%); type: functional; details: HepG2 2.2.15, 216 h; outline: as §1
Hepatitis B virus [21] = test: Antiviral activity against Hepatitis B virus infected in human HepG2.2.15 cells assessed as inhibition of HBeAg secretion at 300 uM after 3 days by ELISA; type: functional; details: HepG2 2.2.15, 72 h; outline: as §2
Hepatitis B virus [22] = test: Antiviral activity against Hepatitis B virus infected in human HepG2.2.15 cells assessed as inhibition of HBeAg secretion at 150 uM after 3 days by ELISA; type: functional; details: HepG2 2.2.15, 72 h; outline: as §2
Hepatitis B virus [23] = test: Antiviral activity against Hepatitis B virus infected in human HepG2.2.15 cells assessed as inhibition of HBeAg secretion at 75 uM after 3 days by ELISA; type: functional; details: HepG2 2.2.15, 72 h; outline: as §2
Hepatitis B virus [24] = test: Antiviral activity against Hepatitis B virus infected in human HepG2.2.15 cells assessed as inhibition of HBeAg secretion at 37.5 uM after 3 days by ELISA; type: functional; details: HepG2 2.2.15, 72 h; outline: as §2
Hepatitis B virus [25] = test: Antiviral activity against Hepatitis B virus infected in human HepG2.2.15 cells assessed as inhibition of HBeAg secretion at 300 uM after 6 days by ELISA; type: functional; details: HepG2 2.2.15, 144 h; outline: as §2
Hepatitis B virus [26] = test: Antiviral activity against Hepatitis B virus infected in human HepG2.2.15 cells assessed as inhibition of HBeAg secretion at 150 uM after 6 days by ELISA; type: functional; details: HepG2 2.2.15, 144 h; outline: as §2
Hepatitis B virus [27] = test: Antiviral activity against Hepatitis B virus infected in human HepG2.2.15 cells assessed as inhibition of HBeAg secretion at 75 uM after 6 days by ELISA; type: functional; details: HepG2 2.2.15, 144 h; outline: as §2
Hepatitis B virus [28] = test: Antiviral activity against Hepatitis B virus infected in human HepG2.2.15 cells assessed as inhibition of HBeAg secretion at 37.5 uM after 6 days by ELISA; type: functional; details: HepG2 2.2.15, 144 h; outline: as §2
Hepatitis B virus [29] = test: Antiviral activity against Hepatitis B virus infected in human HepG2.2.15 cells assessed as inhibition of HBeAg secretion at 300 uM after 9 days by ELISA; type: functional; details: HepG2 2.2.15, 216 h; outline: as §2
Hepatitis B virus [30] = test: Antiviral activity against Hepatitis B virus infected in human HepG2.2.15 cells assessed as inhibition of HBeAg secretion at 150 uM after 9 days by ELISA; type: functional; details: HepG2 2.2.15, 216 h; outline: as §2
Hepatitis B virus [31] = test: Antiviral activity against Hepatitis B virus infected in human HepG2.2.15 cells assessed as inhibition of HBeAg secretion at 75 uM after 9 days by ELISA; type: functional; details: HepG2 2.2.15, 216 h; outline: as §2
Hepatitis B virus [32] = test: Antiviral activity against Hepatitis B virus infected in human HepG2.2.15 cells assessed as inhibition of HBeAg secretion at 37.5 uM after 9 days by ELISA; type: functional; details: HepG2 2.2.15, 216 h; outline: as §2

## COc1ccc(/C=C/C(=O)O/N=C/c2ccccn2)cc1OC
[1]
  CC50 at 216 h: 545 µM
Hepatitis B virus [2]
  IC50: 152 µM
[3]
  Ratio CC50/IC50: 3.59
Hepatitis B virus [4]
  IC50: 162 µM
[5]
  Ratio CC50/IC50: 3.37
Hepatitis B virus [6]
  inhibition at 300 µM: 13.3%
Hepatitis B virus [7]
  inhibition at 150 µM: 10.8%
Hepatitis B virus [8]
  inhibition at 75 µM: 2.54%
Hepatitis B virus [9]
  inhibition at 300 µM: 32.8%
Hepatitis B virus [10]
  inhibition at 150 µM: 26.8%
Hepatitis B virus [11]
  inhibition at 75 µM: 19.5%
Hepatitis B virus [12]
  inhibition at 37.5 µM: 11.2%
Hepatitis B virus [13]
  inhibition at 300 µM: 61.3%
Hepatitis B virus [14]
  inhibition at 150 µM: 54.5%
Hepatitis B virus [15]
  inhibition at 75 µM: 36.7%
Hepatitis B virus [16]
  inhibition at 37.5 µM: 19.8%
Hepatitis B virus [17]
  viability at 300 µM: 99.5%
Hepatitis B virus [18]
  viability at 150 µM: 102%
Hepatitis B virus [19]
  viability at 75 µM: 104%
Hepatitis B virus [20]
  viability at 37.5 µM: 107%
Hepatitis B virus [21]
  inhibition at 300 µM: 50.4%
Hepatitis B virus [22]
  inhibition at 150 µM: 36.7%
Hepatitis B virus [23]
  inhibition at 75 µM: 27.7%
Hepatitis B virus [24]
  inhibition at 37.5 µM: 19.3%
Hepatitis B virus [25]
  inhibition at 300 µM: 56.9%
Hepatitis B virus [26]
  inhibition at 150 µM: 47.4%
Hepatitis B virus [27]
  inhibition at 75 µM: 32.9%
Hepatitis B virus [28]
  inhibition at 37.5 µM: 24.7%
Hepatitis B virus [29]
  inhibition at 300 µM: 59.2%
Hepatitis B virus [30]
  inhibition at 150 µM: 48.4%
Hepatitis B virus [31]
  inhibition at 75 µM: 40.3%
Hepatitis B virus [32]
  inhibition at 37.5 µM: 27%

## COc1cc(C=O)cc(OC)c1OC
[1]
  CC50 at 216 h: > 1500 µM

## COc1cc(/C=C/C(=O)O)cc(OC)c1OC [SINAPIC ACID METHYL ETHER]
[1]
  CC50 at 216 h: 834 µM
Hepatitis B virus [2]
  IC50: > 600 µM
[3]
  Ratio CC50/IC50: <1.39
Hepatitis B virus [4]
  IC50: > 600 µM
[5]
  Ratio CC50/IC50: <1.39

## O=C(O)/C=C/c1ccc2c(c1)OCO2
[1]
  CC50 at 216 h: 503 µM
Hepatitis B virus [2]
  IC50: 433 µM
[3]
  Ratio CC50/IC50: 1.16
Hepatitis B virus [4]
  IC50: 526 µM
[5]
  Ratio CC50/IC50: 0.96

## COc1cc(/C=C/C(=O)O)cc2c1OCO2
[1]
  CC50 at 216 h: 667 µM
Hepatitis B virus [2]
  IC50: 411 µM
[3]
  Ratio CC50/IC50: 1.62
Hepatitis B virus [4]
  IC50: 477 µM
[5]
  Ratio CC50/IC50: 1.4

## O/N=C/c1ccccn1
[1]
  CC50 at 216 h: 402 µM
Hepatitis B virus [2]
  IC50: 387 µM
[3]
  Ratio CC50/IC50: 1.04
Hepatitis B virus [4]
  IC50: 469 µM
[5]
  Ratio CC50/IC50: 0.86
